High-throughput results deposited in PubChem by Broad Institute.
Hits are enriched below; roughly 3.1% of the tested compounds scored in any of these assays.
PGC1a acetyl inh = inhibitors of PGC1a acetylation signal, primary screen, cell-based, U2OS, AlphaScreen, inhibitor mode | AlphaScreen anti-acetyl-lysine; with virally co-expressed GCN5 acetyltransferase | inhibition, % at 15.6 µM | hit rate 0.17% among 350,000;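 active = every replicate shows inhibition of at least 40%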;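 note: 0% = neutral control wells and 100% = positive control wells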
PAX8 inh HTS = inhibitors of PAX8-driven TPO luciferase reporter, primary screen, RMG-I cells, single concentration; SteadyGlo, 24 h; inhibition, % at 12.6 µM; hit rate 1.2% among 360,000; AID 652154, 2013;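 active = mean replicate inhibition at least 60% with every replicate also reaching 60%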;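 note: luciferase light reporting Pax8 driven TPO promoter activity; plate controls were median of neutral control wells for no effect and mitoxantrone controls for full effect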
FGF22 binding = binders of human FGF22 protein, primary screen, FGF22 synaptogenesis inhibitor project, biophysical, thermal shift, single point. hit rate 1.5% among 340,000. recombinant FGF22 thermal shift, SYPRO orange fluorescence; percent of sucrose octasulfate shift, DMSO zero. activity (Tm shift, normalised), % at 9.99 µM;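 active = mean Tm shift, scaled 0 neutral to 100 positive control, at about 1.3% or above, every replicate too, limit read from the data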
Target sequence (Q9HCT0 whole entry, looked up): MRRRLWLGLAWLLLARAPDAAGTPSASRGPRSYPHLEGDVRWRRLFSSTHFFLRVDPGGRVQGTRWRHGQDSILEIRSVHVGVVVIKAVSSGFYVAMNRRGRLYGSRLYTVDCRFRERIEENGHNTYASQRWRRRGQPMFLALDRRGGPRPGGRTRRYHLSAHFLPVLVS
HIV Env fusion = inhibitors of HIV-1 Env-driven cell-cell fusion, primary screen, HeLa-JRFL effector, CEM21 target cells, luciferase; inhibition, % at 12.3 µM; hit rate 1.1% among 360,000; AID 651610, 2012;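 active = mean replicate inhibition score of at least 50 and every replicate individually at or above 50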;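 note: 0% = plate neutral controls and 100% = maraviroc near 300 nM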
FN deposit inh = inhibitors of fibronectin matrix deposition, primary screen, AH1F cells, Alexa488-fibronectin fluorescence, plate reader | AH1F fibroblasts, overnight | inhibition, % at 12.6 µM | hit rate 0.086% among 350,000 | AID 743247, 2014;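 active = mean inhibition across replicates of 30% or more, regardless of how many single replicates reach that level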;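 note: positive control wells lacked labelled fibronectin entirely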
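material = AH1F fibroblast monolayer depositing Alexa488-labelled fibronectin into matrix | amount = 10000 AH1F cells/well | buffer or medium = DMEM plus 2% serum, read in PBS | incubation = 1 h cell adhesion before compound, then overnight fibronectin incubation | detection = fluorescence at 485 nm excitation, 525 nm emission | evaluation = percent inhibition as loss of matrix-bound fibronectin fluorescence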
EWS-Fli inh = EWS/Fli-driven NR0B1 reporter inhibitors, primary screen, A673 cells, NR0B1 luciferase, luminescence, MLPCN library. viability-normalised. inhibition, % at 12.6 µM. hit rate 0.67% among 350,000. AID 651661, 2012;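 active = mean inhibition of at least 50% after viability correction, with every replicate also passing that limit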;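 note: firefly luciferase signal divided by Alamar Blue viability fluorescence both relative to DMSO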
Starred values were filed as active, the others as inactive; ? = inconclusive; . = no result shown; ! = a repeat was not active; [ ] = dose if it differs, or a comment.

SMILES	PGC1a acetyl inh	PAX8 inh HTS	FGF22 binding	HIV Env fusion	FN deposit inh	EWS-Fli inh
CCOC(=O)Cc1cc(=O)[nH]n(-c2ccccc2)c1=O	-14	-4	44*	-15	2	-3
CCNC(=O)N1c2ccc(OCC)cc2C(C)=CC1(C)C	-2	-4	.	4	3	.
C[C@@H]1CN([C@H](C)CO)C(=O)c2cc(NS(=O)(=O)c3ccc(Cl)cc3)ccc2O[C@@H](C)CCCCO[C@H]1CN(C)Cc1ccc2c(c1)OCO2	-2	90*!	.	-11[16.7 µM]	-5	14
C[C@@H]1CN([C@@H](C)CO)C(=O)c2cc(NC(=O)CCC(F)(F)F)ccc2O[C@@H](C)CCCCO[C@H]1CN(C)C(=O)c1ccccc1	6	22	0	6[16.7 µM]	8	0
CCOc1cc(/C=C/C(=O)Nc2ccc(C(=O)NCCN(CC)CC)cc2)ccc1OCC(C)C	.	78*	0	7	24	55*
Cn1c(=O)[nH]c2cc3ccccc3cc21	-3	-17	.	70*	3	.
COc1ccc(S(=O)(=O)N(C)C[C@@H]2Oc3ccc(NS(=O)(=O)c4ccc(F)cc4)cc3CC(=O)N([C@H](C)CO)C[C@H]2C)cc1	9	.	0	-5[16.7 µM]	.	0
C[C@H](CO)N1C[C@H](C)[C@@H](CN(C)S(C)(=O)=O)Oc2ccc(NS(=O)(=O)c3cccs3)cc2CC1=O	6	3	0	3[16.7 µM]	.	-5
O=S(=O)(c1ccc2ccccc2c1)N1CCN(Cc2cccc(OCCO)c2)CC1	.	3	0	0[16.7 µM]	.	9
O=C(Nc1ccc(NC(=O)c2cccs2)cn1)c1ccccc1	.	-173	43*	-116	5	-41
C[C@H]1CN([C@@H](C)CO)C(=O)Cc2cc(NC(=O)c3ccncc3)ccc2O[C@@H]1CN(C)S(C)(=O)=O	1	-9	.	16[16.7 µM]	.	-1
COc1ccc(NC(=O)Nc2ccc3c(c2)C(=O)N([C@H](C)CO)C[C@@H](C)[C@@H](CN(C)Cc2ccc(C(F)(F)F)cc2)OCCCC[C@H](C)O3)cc1	-27	73*	.	14[16.7 µM]	-7	5
C[C@H]1CN([C@@H](C)CO)C(=O)Cc2cc(NC(=O)CCC(F)(F)F)ccc2O[C@H]1CN(C)Cc1ccc2c(c1)OCO2	-3	63*	0	-18[16.7 µM]	.	-10
O=c1c2cc(N3CCOCC3)ccc2[nH]c(=S)n1Cc1ccc(Cl)cc1	-6	.	.	-36	41*	.
COc1ccc(S(=O)(=O)NNC(=O)C2Cc3c(ccc4ccccc34)O2)cc1 (centres undefined)	-1	2	.	85*	.	.
Cc1cc(C)c[n+](CC(=O)c2ccc(NC(=O)c3ccccc3)cc2)c1	1	8	0	2	0	-2
C[C@H](CO)N1C[C@H](C)[C@H](CN(C)S(C)(=O)=O)Oc2cc(C3=CCCC3)ccc2S1(=O)=O	-12	.	.	8[16.7 µM]	.	6
COc1ccc(NC(=O)Nc2ccc3c(c2)C(=O)N([C@H](C)CO)C[C@@H](C)[C@@H](CN(C)C(=O)Cc2ccccc2)OCCCC[C@H](C)O3)cc1	-7	99*	-1	10[16.7 µM]	.	-1
Cc1ccc(S(=O)(=O)N[C@@H]2C=C[C@@H](CC(=O)N3CCN(c4ccccc4)CC3)O[C@H]2CO)cc1	-3	11	0	3[16.7 µM]	1	-1
Cc1ccc2nc(NC(=O)CSCC(=O)OCC(=O)c3ccc(Br)cc3)sc2c1	.	24	.	73*	-6	.
CCCc1cn(CC[C@@H]2CC[C@@H](NC(=O)C3CCCC3)[C@@H](CO)O2)nn1	10	2	0	0[16.7 µM]	-4	7
Cc1ccc(S(=O)(=O)Nc2ccc3c(c2)C(=O)N([C@H](C)CO)C[C@H](C)[C@@H](CN(C)S(=O)(=O)c2ccc(C)cc2)O3)cc1	3	-5	-1	1[16.7 µM]	.	-2
CC1=C([N+](=O)[O-])C(c2ccccc2)C2=C(N1)c1ccccc1C2=O (centres undefined)	2	.	.	120*	-5	.
C[C@H](CO)N1C[C@H](C)[C@H](CN(C)C(=O)Nc2ccccc2)Oc2ccc(NC(=O)Cc3ccccc3)cc2C1=O	3	1	0	-19[16.7 µM]	.	1
C[C@H]1CN([C@@H](C)CO)S(=O)(=O)c2ccc(-c3ccc(C#N)cc3)cc2O[C@@H]1CN(C)Cc1ccccn1	0	?	0	-276[16.7 µM]	.	67*
SMILES	PGC1a acetyl inh	PAX8 inh HTS	FGF22 binding	HIV Env fusion	FN deposit inh	EWS-Fli inh
COc1ccc(-c2cnc3c(c2)C(=O)N([C@H](C)CO)C[C@H](C)[C@@H](CN(C)C(=O)NC2CCCC2)O3)cc1	-11	3	0	-1[16.7 µM]	-24	-6
Cc1nc(NC(=O)C(Cl)Cl)sc1C(=O)N(C)C	.	1	.	-17	5	.
CCC(C)c1ccc(NC(=O)COC(=O)CCNC(=O)c2ccco2)cc1 (centres undefined)	1	-36	0	.	.	-15
Cc1cccc(C(=O)OCC(=O)NCc2ccco2)c1	3	7	0	66*	4	-2
Cc1cc(NC(=O)CN2CCC(n3nnc4cc(C(F)(F)F)ccc43)CC2)no1	7	.	0	.	.	16
CCn1c(SCC(=O)N2CCCC2=O)nnc1-c1cccs1	9	-8	1	.	-6	-5
C[C@H]1CN([C@@H](C)CO)C(=O)c2cc(C#Cc3cccnc3)cnc2O[C@H]1CN(C)C(=O)CC1CC1	-2	.	-1	4[16.7 µM]	3	-7
Clc1cccc(Cc2c(-c3ccco3)nc3ccc(Cl)cn23)c1	-3	5	1.7*	24	10	-2
CN(C)CC(=O)Nc1ccc2c(c1)[C@@H]1C[C@H](CC(=O)N3CCOCC3)O[C@H](CO)[C@@H]1O2	-5	-5	0	-8[16.7 µM]	-12	-1
CCc1cccc(N=c2c([N+](=O)[O-])nn(-c3ccc4c(c3)OCCO4)n2O)c1	.	101*	43*	38	-1	-11
COc1cc(C=CC(=O)c2cc(OC)c(OC)c(OC)c2)cc(OC)c1OC	.	96*	0	35	20	26
O=C(CCl)Nc1ccccc1C(=O)NCc1ccccc1	.	1	43*	0	5	20
COc1ccccc1Cc1nc(-c2ccncc2)no1	-5	-37	43*	-9	4	-26
O=C(C[C@H]1C[C@@H]2c3cc(NS(=O)(=O)c4ccc(F)cc4)ccc3O[C@@H]2[C@H](CO)O1)NCc1ccc(-c2ccccc2)cc1	0	65*	.	32[16.7 µM]	-4	4
